In ChEMBL document CHEMBL1155723, “Cytotoxic pheophorbide-related compounds from Clerodendrum calamitosum and C. cyrtophyllum” (2001):
≈ marks a conversion by molar mass, not a printed value. Calls of active or inactive are those of the source. No cut-off for these calls is given here.

What was measured:
[1] = system: KB; test: Selectivity for human KB-VCR cells to human KB cells; type: functional
[2] = system: KB; test: Selectivity for human KB-CPT cells to human KB cells; type: functional
[3] = system: KB; test: Selectivity for human KB-7d cells to human KB cells; type: functional
[4] = system: HTC; test: Cytostatic activity against rat HTC cells at 33 ug/ml under direct photoirradiation; type: functional, cell-based
[5] = system: 1A9; test: Cytotoxicity against human 1A9 cells after 72 hrs by SRB assay; type: functional; settings: 1A9, 72 h, read-out: ED50 (the source's name)
How it was run: (§1)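 Stock cultures kept in RPMI-1640 with 25 mM HEPES, 0.2% (w/v) NaHCO3, 10% (v/v) FBS and 100 µg/mL kanamycin at 37 °C, 5% CO2. Trypsinized cells seeded at 2500-10 000 per well and exposed 72 h at 37 °C to graded concentrations from DMSO stocks (final DMSO ≤2% v/v). Cells fixed with cold 50% TCA, stained with 0.4% SRB, A562 read. ED50 interpolated from dose-response, triplicate.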

[6] = system: MCF7; test: Cytotoxicity against human MCF7 cells after 72 hrs by SRB assay; type: functional; settings: MCF7, 72 h, read-out: ED50 (the source's name); how it was run: as §1
[7] = system: KB; test: Cytotoxicity against human KB cells after 72 hrs by SRB assay; type: functional; settings: read-out: ED50 (the source's name); how it was run: as §1
[8] = system: A549; test: Cytotoxicity against human A549 cells after 72 hrs by SRB assay; type: functional; settings: A549, 72 h, read-out: ED50 (the source's name); how it was run: as §1
[9] = system: HTC; test: Cytostatic activity against rat HTC cells at 33 ug/ml; type: functional, cell-based
[10] = Cytotoxicity against human CAKI cells after 72 hrs by SRB assay; type: functional; settings: read-out: ED50 (the source's name); how it was run: as §1
[11] = system: SK-MEL; test: Cytotoxicity against human SK-MEL cells after 72 hrs by SRB assay; type: functional; settings: read-out: ED50 (the source's name); how it was run: as §1
[12] = system: HCT-8; test: Cytotoxicity against human HCT8 cells after 72 hrs by SRB assay; type: functional; settings: HCT-8, 72 h, read-out: ED50 (the source's name); how it was run: as §1
[13] = system: HTC; test: Cytostatic activity against rat HTC cells at 66 ug/ml; type: functional, cell-based
[14] = system: HTC; test: Cytostatic activity against rat HTC cells at 66 ug/ml under direct photoirradiation; type: functional, cell-based

SMILES	fold change (FC) [1]	fold change (FC) [2]	fold change (FC) [3]	Activity [4]	EC50 [5] [µg/mL]	EC50 [6] [µg/mL]	EC50 [7] [µg/mL]	EC50 [8] [µg/mL]	Activity [9]	EC50 [10] [µg/mL]	EC50 [11] [µg/mL]	EC50 [12] [µg/mL]	Activity [13]	Activity [14]
CC(=O)O[C@H]1C(=O)[C@@]2(C)[C@H]([C@H](OC(=O)c3ccccc3)[C@]3(O)C[C@H](OC(=O)[C@H](O)[C@@H](NC(=O)c4ccccc4)c4ccccc4)C(C)=C1C3(C)C)[C@]1(OC(C)=O)CO[C@@H]1C[C@@H]2O [PACLITAXEL]	15	1	1											
COc1cc([C@@H]2c3cc4c(cc3[C@@H](O[C@@H]3O[C@@H]5CO[C@@H](C)O[C@H]5[C@H](O)[C@H]3O)[C@H]3COC(=O)[C@H]23)OCO4)cc(OC)c1O [ETOPOSIDE]	153	1	119											
C=Cc1c(C)c2cc3nc(c4c5[nH]c(cc6nc(cc1[nH]2)C(C=O)=C6CC)c(C)c5C(=O)[C@@H]4C(=O)OC)[C@@H](CCC(=O)OC/C=C(\C)CCCC(C)CCCC(C)CCCC(C)C)[C@@H]3C (stereo not given in full)				Active										
C=Cc1c(C)c2cc3nc(c4c5[nH]c(cc6nc(cc1[nH]2)C(C)=C6CC)c(C)c5C(=O)[C@]4(O)C(=O)OC)[C@@H](CCC(=O)OC)[C@@H]3C	>57	1.1	0.8	Active	0.27 (≈ 0.434 µM)	0.45 (≈ 0.723 µM)	0.3 (≈ 0.482 µM)	0.47 (≈ 0.755 µM)	inactive	1.9 (≈ 3.05 µM)	0.84 (≈ 1.35 µM)	0.4 (≈ 0.642 µM)	inactive	Active
C=Cc1c(C)c2cc3nc(c4c5[nH]c(cc6nc(cc1[nH]2)C(C)=C6CC)c(C)c5C(=O)[C@@H]4C(=O)OC)[C@@H](CCC(=O)O)[C@@H]3C [PHEOPHORBIDE A]	0.6	1.1	1	Active	0.48 (≈ 0.81 µM)	1.6 (≈ 2.7 µM)	0.46 (≈ 0.776 µM)	1.5 (≈ 2.53 µM)	inactive	0.88 (≈ 1.48 µM)	0.91 (≈ 1.54 µM)	1.5 (≈ 2.53 µM)	inactive	Active
C=Cc1c(C)c2cc3nc(c4c5[nH]c(cc6nc(cc1[nH]2)C(C)=C6CC)c(C)c5C(=O)[C@]4(O)C(=O)OC)[C@@H](CCC(=O)OC/C=C(\C)CCCC(C)CCCC(C)CCCC(C)C)[C@@H]3C (stereo not given in full)					22 (≈ 24.8 µM)	8.8 (≈ 9.92 µM)	12 (≈ 13.5 µM)	15 (≈ 16.9 µM)		19 (≈ 21.4 µM)	14 (≈ 15.8 µM)	14 (≈ 15.8 µM)		
C=Cc1c(C)c2cc3nc(c4c5[nH]c(cc6nc(cc1[nH]2)C(C)=C6CC)c(C)c5C(=O)[C@]4(O)C(=O)OC)[C@@H](CCC(=O)OC/C=C(\C)CCCC(C)CCCC(C)CC(O)CC(C)C)[C@@H]3C (mixture of isomers)				Active										
C=Cc1c(C)c2cc3nc(c4c5[nH]c(cc6nc(cc1[nH]2)C(C)=C6CC)c(C)c5C(=O)[C@@H]4C(=O)OC)[C@@H](CCC(=O)OC)[C@@H]3C [METHYL PHEOPHORBIDE A]				Active	0.26 (≈ 0.429 µM)	0.95 (≈ 1.57 µM)	0.23 (≈ 0.379 µM)	0.83 (≈ 1.37 µM)	inactive	0.62 (≈ 1.02 µM)	1.2 (≈ 1.98 µM)	1 (≈ 1.65 µM)	inactive	Active
C=Cc1c(C)c2cc3nc(c4c5[nH]c(cc6nc(cc1[nH]2)C(C)=C6CC)c(C)c5C(=O)[C@]4(O)C(=O)OC)[C@@H](CCC(=O)O)[C@@H]3C				Active	1.2 (≈ 1.97 µM)	> 4	1.3 (≈ 2.14 µM)	> 4	inactive	3 (≈ 4.93 µM)	4 (≈ 6.57 µM)	> 4	inactive	Active
C=Cc1c(C)c2cc3nc(c(C(=O)C(=O)OC)c4[nH]c(cc5nc(cc1[nH]2)C(C)=C5CC)c(C)c4C(=O)OC)[C@@H](CCC(=O)O)[C@@H]3C [PURPURIN 7 DIMETHYL ESTER]	0.5	1	0.7	Active	0.64 (≈ 1 µM)	1.6 (≈ 2.51 µM)	0.7 (≈ 1.1 µM)	1.8 (≈ 2.82 µM)	inactive	1.3 (≈ 2.04 µM)	1.1 (≈ 1.72 µM)	1.6 (≈ 2.51 µM)	inactive	Active
C=Cc1c(C)c2cc3nc(c(C(=O)C(=O)OC)c4[nH]c(cc5nc(cc1[nH]2)C(C)=C5CC)c(C)c4C(=O)OC)[C@@H](CCC(=O)OC)[C@@H]3C				Active	0.2 (≈ 0.306 µM)	0.73 (≈ 1.12 µM)	0.2 (≈ 0.306 µM)	0.49 (≈ 0.751 µM)	inactive	0.55 (≈ 0.843 µM)	1.1 (≈ 1.69 µM)	0.79 (≈ 1.21 µM)	inactive	Active
